# pIC50: −log10 of the molar value. Active and inactive are the calls of the source. The rule behind the calls is not given here.
# Assays:
# MV4-11 [1] = test: Cytotoxicity against human MV4-11 cells assessed as reduction in cell viability incubated for 24 hrs by celltiter-glo assay; format: functional, cell-based; details: MV4-11, 24 h
# Procedure, shortened: (§1)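 MV4;11 cells (WT or CASP1−/−), grown in RPMI 1640 with 10% FBS at 37 °C, 5% CO2, plated 2000 cells/well, dosed by pintool across 100 μM to 15.2 nM in three-fold steps for 24 h. Viability by CellTiter-Glo luminescence after 2 min shaking and 10 min at 25 °C. IC50 as mean ± SEM of three biological replicates.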
# MV4-11 [2] = test: Cytotoxicity against CASP1 knockout human MV4-11 cells assessed as reduction in cell viability at 0.015 to 100 uM incubated for 24 hrs by celltiter-glo assay; format: functional; details: dose 0.015-100 µM; procedure, shortened: as §1
# MV4-11 [3] = test: Cytotoxicity against human MV4-11 cells assessed as reduction in cell viability at 0.015 to 100 uM incubated for 24 hrs by celltiter-glo assay; format: functional; details: dose 0.015-100 µM; procedure, shortened: as §1
# Xaa-Pro dipeptidase = target: T1, Xaa-Pro dipeptidase (Homo sapiens, UniProt P12955); test: (§2) Inhibition of recombinant human PEPD using Ala-Pro as substrate assessed as alanine release by measuring increase in fluorescense signal by fluorescence based analysis
# T1 sequence (P12955 whole entry): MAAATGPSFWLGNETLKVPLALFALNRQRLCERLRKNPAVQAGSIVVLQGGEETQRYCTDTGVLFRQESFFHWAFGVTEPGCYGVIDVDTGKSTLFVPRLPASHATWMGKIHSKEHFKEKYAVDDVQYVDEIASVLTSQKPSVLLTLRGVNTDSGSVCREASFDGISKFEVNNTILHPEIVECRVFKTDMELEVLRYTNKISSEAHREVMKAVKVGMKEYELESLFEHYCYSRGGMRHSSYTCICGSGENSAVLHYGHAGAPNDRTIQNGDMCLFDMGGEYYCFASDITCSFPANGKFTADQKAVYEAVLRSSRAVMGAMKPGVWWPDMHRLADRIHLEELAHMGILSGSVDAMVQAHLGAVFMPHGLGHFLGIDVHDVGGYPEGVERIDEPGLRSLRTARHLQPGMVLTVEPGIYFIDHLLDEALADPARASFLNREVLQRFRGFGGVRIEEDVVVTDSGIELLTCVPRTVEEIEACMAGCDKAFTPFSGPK
# MV4-11 [4] = test: Cytotoxicity against human MV4-11 cells assessed as reduction in cell viability at 1 uM incubated for 24 hrs by celltiter-glo assay relative to control; format: functional
# Procedure, shortened: (§3)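 Single-dose viability screen. MV4;11 or OCI-AML2 cells at 2000 cells/well were exposed to 1 μM compound for 24 h. Viability was read by CellTiter-Glo luminescence and expressed as percent inhibition. Values are means of three biological replicates.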
# MV4-11 [5] = test: Cytotoxicity against CASP1 knockout human MV4-11 cells assessed as reduction in cell viability incubated for 24 hrs by celltiter-glo assay; format: functional, cell-based; details: MV4-11, 24 h; procedure, shortened: as §1
# [6] = target: T2, Xaa-Pro dipeptidase (Homo sapiens) (UniProt P12955); test: Inhibition of recombinant human PEPD using Ala-Pro as substrate assessed as alanine release by measuring increase in fluorescense signal at 1 uM by fluorescence based analysis relative to control
# T2 sequence (whole entry): T1 sequence (P12955 whole entry)
# Procedure, shortened: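 Recombinant human PEPD at 50 nM was incubated with Ala-Pro at 40 μM final and compound. Released alanine was detected by coupled alanine transaminase/pyruvate oxidase conversion to H2O2 and resorufin fluorescence (Ex/Em 535/587 nm) at 25 °C.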
# OCI-AML2 = test: Cytotoxicity against human OCI-AML2 cells assessed as reduction in cell viability at 1 uM incubated for 24 hrs by celltiter-glo assay relative to control; format: functional; procedure, shortened: as §3
# Xaa-Pro aminopeptidase 1 [7] = target: T3, Xaa-Pro aminopeptidase 1 (Homo sapiens, UniProt Q9NQW7); test: Inhibition of 6-His tagged XPNPEP1 (unknown origin) expressed in Escherichia coli Rosetta DE3 cells using H-Lys(abz)-Pro-Pro-pNA as substrate at 20 uM incubated for 60 mins by fluorescence based analysis relative to control
# Procedure, shortened: (§4)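 His6-tagged XPNPEP1 was expressed in E. coli Rosetta DE3 (IPTG, 16 h, 37 °C) and purified on TALON resin. Enzyme at 3.5 nM was exposed to compound, then H-Lys(abz)-Pro-Pro-pNA was added at 100 μM final. Fluorescence (Ex/Em 320/410) was followed for 60 min. Single-point inhibition used 20 μM; IC50 as mean ± SEM of three biological replicates.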
# [8] = Stability in human MV4-11 cells assessed as retention time of parent compound incubated for 24 hrs by LC/MS analysis; format: ADME, cell-based; details: mv4-11, 24 h
# Procedure, shortened: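 Compound was held in MV4;11 conditioned medium for 24 h at 37 °C, then LC/MS was run, recording the retention times of the parent ester and its free acid.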
# [9] = target: T2, Xaa-Pro dipeptidase (Homo sapiens); test: as §2
# Xaa-Pro aminopeptidase 1 [10] = target: T3, Xaa-Pro aminopeptidase 1; test: Inhibition of 6-His tagged XPNPEP1 (unknown origin) expressed in Escherichia coli Rosetta DE3 cells using H-Lys(abz)-Pro-Pro-pNA as substrate incubated for 60 mins by fluorescence based analysis; procedure, shortened: as §4
# T3 sequence (Q9NQW7 whole entry): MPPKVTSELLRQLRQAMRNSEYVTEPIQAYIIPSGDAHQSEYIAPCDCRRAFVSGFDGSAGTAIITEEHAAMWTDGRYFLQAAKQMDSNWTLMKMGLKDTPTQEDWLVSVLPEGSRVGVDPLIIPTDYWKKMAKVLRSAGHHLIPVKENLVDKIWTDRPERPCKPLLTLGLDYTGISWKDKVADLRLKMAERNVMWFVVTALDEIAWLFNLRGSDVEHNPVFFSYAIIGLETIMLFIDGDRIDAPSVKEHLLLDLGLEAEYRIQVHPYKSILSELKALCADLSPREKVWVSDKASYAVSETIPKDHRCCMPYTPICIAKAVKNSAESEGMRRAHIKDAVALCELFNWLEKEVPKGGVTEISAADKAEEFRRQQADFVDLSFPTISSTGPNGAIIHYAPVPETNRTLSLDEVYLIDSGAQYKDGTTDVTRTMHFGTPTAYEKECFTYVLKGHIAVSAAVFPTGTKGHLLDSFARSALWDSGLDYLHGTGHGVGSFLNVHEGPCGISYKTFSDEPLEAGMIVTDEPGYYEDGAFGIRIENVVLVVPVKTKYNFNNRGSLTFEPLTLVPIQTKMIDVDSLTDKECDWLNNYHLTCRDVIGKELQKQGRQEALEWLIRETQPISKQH
SMILES,pIC50 (MV4-11 [1]),Activity (MV4-11 [2]) [%],Activity (MV4-11 [3]) [%],pIC50 (Xaa-Pro dipeptidase),pIC50 (MV4-11 [5]),other results
CC(C)C[C@@H](N)[C@H](O)C(=O)N1CCC[C@H]1CNS(C)(=O)=O,< 4.00,97,89,< 4.00,,
COC(=O)[C@H](C)NC(=O)[C@@H]1CCCN1C(=O)[C@@H]1CCCN1C(=O)[C@@H](O)[C@H](N)CC(C)C,4.46,,,,< 4.00,Activity (MV4-11 [4]): 107%; inhibition [6]: 96%; Activity (OCI-AML2): 95%; inhibition (Xaa-Pro aminopeptidase 1 [7]): 23%
C[C@H](NC(=O)[C@@H]1CCCN1C(=O)[C@@H]1CCCN1C(=O)[C@@H](O)[C@H](N)Cc1ccccc1)C(N)=O,< 4.70,,,,< 4.70,
COC(=O)[C@H](Cc1ccccc1)NC(=O)[C@@H](O)[C@H](N)CC(C)C,5.27,7,8,< 4.00,,
CC(C)C[C@H](NC(=O)[C@@H]1CCCN1C(=O)[C@@H](O)[C@H](N)CC(C)C)C(=O)O,,,,,,Retention_time [8]: 2.6 min; inhibition [9]: Active; inhibition (Xaa-Pro aminopeptidase 1 [10]): Active
COC(=O)[C@@H]1CC2(CC2)CN1C(=O)[C@@H](O)[C@H](N)CC(C)C,5.09,101,43,,,
COC(=O)[C@@H]1C[C@H](F)CN1C(=O)[C@@H](O)[C@H](N)CC(C)C,4.21,94,32,,,
CC(C)C[C@@H](N)[C@H](O)C(=O)N1CCCC1,< 4.00,85,91,< 4.00,,
COC(=O)[C@H](Cc1ccccc1)NC(=O)[C@@H]1CCCN1C(=O)[C@@H](O)[C@H](N)CC(C)C,6.18,,,,< 4.70,Activity (MV4-11 [4]): 72%; inhibition [6]: 43%; Activity (OCI-AML2): 42%; inhibition (Xaa-Pro aminopeptidase 1 [7]): 81%
COC(=O)[C@@H]1CCCN1C(=O)[C@@H](O)[C@H](N)CC(C)(C)C,< 4.00,100,20,,,

# Source: ChEMBL document CHEMBL5380787, “Optimized M24B Aminopeptidase Inhibitors for CARD8 Inflammasome Activation” (J Med Chem, 2023)
